Measured values taken from ChEMBL document CHEMBL1124390, “Synthesis and antiviral activity of phosphonoacetic and phosphonoformic acid esters of 5-bromo-2'-deoxyuridine and related pyrimidine nucleosides and acyclonucleosides” (1989).

Columns and labels:
Type in all cases: functional
Human alphaherpesvirus 1 [1] = test: Concentration required to reduce the number of viral plaques […] cell monolayers of herpes simplex virus type 1.
In short: (§1)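 Plaque-reduction assay on Vero monkey kidney cells grown in DMEM + 10% v/v newborn bovine serum. HSV-1 strain HFEM or HSV-2 strain 3345, 50 pfu in duplicate, adsorbed at 4 °C to drained monolayers. Serum-free medium with carboxymethylcellulose plus compound dilution series added; 3 days at 37 °C. Formaldehyde fixation, Giemsa stain; ID50 interpolated from plotted results.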

Human alphaherpesvirus 2 = test: Concentration required to reduce the number of viral plaques […] cell monolayers of herpes simplex virus type 2.; in short: as §1
Human alphaherpesvirus 1 [2] = test: Concentration required to protect 50% of mice against a systemic infection of HSV-1.
In short: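 Swiss albino mice (9-12 g) given test substance 0.5 mL ip at -24, 0 and +24 h relative to infection (three treatments); controls got 0.5 mL water ip on the same schedule. Infection ip with approx 10x LD50 of HSV-1. Survivors counted on day 21; PD50 derived by Reed-Muench method.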

Question: What does the source list for `O=c1[nH]c(=O)n([C@H]2C[C@H](O)[C@@H](CO)O2)cc1Br` [BROXURIDINE]?
Answer: ID50 (Human alphaherpesvirus 1 [1]): 2 µM; ID50 (Human alphaherpesvirus 2): 0.7 µM

Question: How did the PD50 (Human alphaherpesvirus 1 [2]) turn out when `Nc1ncnc2c1ncn2[C@@H]1O[C@H](COP(=O)(O)CC(=O)O)[C@@H](O)[C@@H]1O` was run?
Answer: 0.53 mM/kg

Question: And the ID50 (Human alphaherpesvirus 1 [1])?
Answer: >2000 µM

Question: And the ID50 (Human alphaherpesvirus 2)?
Answer: >2000 µM

Question: With `O=C(O)CP(=O)(O)OC[C@H]1O[C@@H](n2cc(I)c(=O)[nH]c2=O)C[C@@H]1O` as the molecule, how does the PD50 (Human alphaherpesvirus 1 [2]) read?
Answer: 0.21 mM/kg

Question: What about the ID50 (Human alphaherpesvirus 1 [1]) of the same molecule?
Answer: 40 µM

Question: What about the ID50 (Human alphaherpesvirus 2) of the same molecule?
Answer: 10 µM

Question: Which ID50 (Human alphaherpesvirus 1 [1]) does the source give for `Nc1nc(=O)n([C@H]2C[C@H](O)[C@@H](CO)O2)cc1Br` here?
Answer: 1.5 µM

Question: What about the ID50 (Human alphaherpesvirus 2) of the same molecule?
Answer: 0.15 µM

Question: With `Cc1cn([C@@H]2O[C@H](CO)[C@@H](O)[C@@H]2O)c(=O)[nH]c1=O` as the molecule, how does the ID50 (Human alphaherpesvirus 1 [1]) read?
Answer: 10 µM

Question: And the ID50 (Human alphaherpesvirus 2)?
Answer: 19 µM

Question: What does the source list for `Nc1nc2c(ncn2COCCO)c(=O)[nH]1` [ACYCLOVIR]?
Answer: ID50 (Human alphaherpesvirus 1 [1]): 1.3 µM; ID50 (Human alphaherpesvirus 2): 2.2 µM

Question: How did the ID50 (Human alphaherpesvirus 1 [1]) turn out when `O=C(O)CP(=O)(O)OC[C@H]1OC(n2cc(Br)c(=O)[nH]c2=O)[C@@H](O)[C@@H]1O` (stereo partly specified) was run?
Answer: >2000 µM

Question: And the ID50 (Human alphaherpesvirus 2)?
Answer: >2000 µM

Question: With `Nc1ncnc2c1ncn2[C@H]1C[C@H](O)[C@@H](COP(=O)(O)CC(=O)O)O1` as the molecule, how does the PD50 (Human alphaherpesvirus 1 [2]) read?
Answer: 1.05 mM/kg

Question: And the ID50 (Human alphaherpesvirus 1 [1])?
Answer: >2000 µM

Question: And the ID50 (Human alphaherpesvirus 2)?
Answer: >2000 µM

Question: What does the source list for `O=c1[nH]c(=O)n([C@H]2C[C@H](O)[C@@H](CO)O2)cc1I` [IDOXURIDINE]?
Answer: ID50 (Human alphaherpesvirus 1 [1]): 2 µM; ID50 (Human alphaherpesvirus 2): 2.3 µM

Question: `Nc1ncnc2c1ncn2[C@@H]1O[C@H](CO)[C@@H](O)[C@@H]1O` [VIDARABINE] was tested. Which ID50 (Human alphaherpesvirus 1 [1]) did it give?
Answer: 11 µM

Question: What about the ID50 (Human alphaherpesvirus 2) of the same molecule?
Answer: 75 µM

Question: `Nc1nc(O)c2ncn(C3O[C@H](COP(=O)(O)CC(=O)O)[C@@H](O)[C@H]3O)c2n1` (stereo partly specified) was tested. Which PD50 (Human alphaherpesvirus 1 [2]) did it give?
Answer: 0.36 mM/kg

Question: What about the ID50 (Human alphaherpesvirus 1 [1]) of the same molecule?
Answer: >2000 µM

Question: What about the ID50 (Human alphaherpesvirus 2) of the same molecule?
Answer: >2000 µM

Question: With `C=Cc1cn([C@H]2C[C@H](O)[C@@H](COP(=O)(O)CC(=O)O)O2)c(=O)[nH]c1=O` as the molecule, how does the ID50 (Human alphaherpesvirus 1 [1]) read?
Answer: 14 µM

Question: What about the ID50 (Human alphaherpesvirus 2) of the same molecule?
Answer: 50 µM

Question: How did the ID50 (Human alphaherpesvirus 1 [1]) turn out when `O=c1[nH]c(=O)n([C@@H]2O[C@H](CO)[C@@H](O)[C@@H]2O)cc1Br` was run?
Answer: 5 µM

Question: And the ID50 (Human alphaherpesvirus 2)?
Answer: 5.9 µM

Question: Which results are given for `O=C(CP(=O)(O)O)OC[C@H]1O[C@@H](n2cc(Br)c(=O)[nH]c2=O)C[C@@H]1O`?
Answer: ID50 (Human alphaherpesvirus 1 [1]): 12 µM; ID50 (Human alphaherpesvirus 2): 7.4 µM

Question: What does the source list for `O=C(O)P(=O)(O)O` [FOSCARNET]?
Answer: ID50 (Human alphaherpesvirus 1 [1]): 130 µM; ID50 (Human alphaherpesvirus 2): 120 µM

Question: With `Cc1cn(C2O[C@H](COP(=O)(O)CC(=O)O)[C@@H](O)[C@@H]2O)c(=O)[nH]c1=O` (stereo partly specified) as the molecule, how does the ID50 (Human alphaherpesvirus 1 [1]) read?
Answer: >2000 µM

Question: What about the ID50 (Human alphaherpesvirus 2) of the same molecule?
Answer: >2000 µM

Question: `O=C(O)CP(=O)(O)OC[C@H]1OC(n2ccc(=O)[nH]c2=O)[C@H](O)[C@@H]1O` (stereo partly specified) was tested. Which PD50 (Human alphaherpesvirus 1 [2]) did it give?
Answer: 0.31 mM/kg

Question: What about the ID50 (Human alphaherpesvirus 1 [1]) of the same molecule?
Answer: 300 µM

Question: `O=C(O)CP(=O)(O)OC[C@H]1O[C@@H](n2cc(Br)c(=O)[nH]c2=O)C[C@@H]1O` was tested. Which PD50 (Human alphaherpesvirus 1 [2]) did it give?
Answer: 0.2 mM/kg

Question: What about the ID50 (Human alphaherpesvirus 1 [1]) of the same molecule?
Answer: 16 µM

Question: And the ID50 (Human alphaherpesvirus 2)?
Answer: 1.2 µM

Question: Which results are given for `CC(=O)c1cn(C2O[C@H](COP(=O)(O)CC(=O)O)[C@@H](O)[C@@H]2O)c(=O)[nH]c1=O` (stereo partly specified)?
Answer: ID50 (Human alphaherpesvirus 1 [1]): >2000 µM; ID50 (Human alphaherpesvirus 2): >2000 µM

Question: With `C#Cc1cn([C@H]2C[C@H](O)[C@@H](CO)O2)c(=O)[nH]c1=O` as the molecule, how does the ID50 (Human alphaherpesvirus 1 [1]) read?
Answer: 11 µM

Question: And the ID50 (Human alphaherpesvirus 2)?
Answer: 11 µM

Question: What does the source list for `CCc1cn([C@H]2C[C@H](O)[C@@H](CO)O2)c(=O)[nH]c1=O` [EDOXUDINE]?
Answer: ID50 (Human alphaherpesvirus 1 [1]): 40 µM; ID50 (Human alphaherpesvirus 2): 23 µM

Question: `Cc1cn([C@H]2C[C@H](O)[C@@H](COP(=O)(O)CC(=O)O)O2)c(=O)[nH]c1=O` was tested. Which PD50 (Human alphaherpesvirus 1 [2]) did it give?
Answer: 0.45 mM/kg

Question: What about the ID50 (Human alphaherpesvirus 1 [1]) of the same molecule?
Answer: 400 µM

Question: What about the ID50 (Human alphaherpesvirus 2) of the same molecule?
Answer: 160 µM

Question: With `Nc1ncc([C@@H]2O[C@H](COP(=O)(O)CC(=O)O)[C@@H](O)[C@H]2O)c(=O)[nH]1` as the molecule, how does the ID50 (Human alphaherpesvirus 1 [1]) read?
Answer: 780 µM

Question: And the ID50 (Human alphaherpesvirus 2)?
Answer: 770 µM

Question: Which ID50 (Human alphaherpesvirus 1 [1]) does the source give for `C=Cc1cn([C@H]2C[C@H](O)[C@@H](CO)O2)c(=O)[nH]c1=O` here?
Answer: 0.8 µM

Question: What about the ID50 (Human alphaherpesvirus 2) of the same molecule?
Answer: 2 µM

Question: What does the source list for `O=C(O)CP(=O)(O)OC[C@H]1OC(n2cc(I)c(=O)[nH]c2=O)[C@@H](O)[C@@H]1O` (stereo partly specified)?
Answer: ID50 (Human alphaherpesvirus 1 [1]): >2000 µM; ID50 (Human alphaherpesvirus 2): >2000 µM

Question: With `C#Cc1cn([C@H]2C[C@H](O)[C@@H](COP(=O)(O)CC(=O)O)O2)c(=O)[nH]c1=O` as the molecule, how does the ID50 (Human alphaherpesvirus 1 [1]) read?
Answer: >200 µM

Question: What about the ID50 (Human alphaherpesvirus 2) of the same molecule?
Answer: >200 µM

Question: Which results are given for `Nc1nc(=O)n([C@H]2C[C@H](O)[C@@H](COP(=O)(O)CC(=O)O)O2)cc1Br`?
Answer: ID50 (Human alphaherpesvirus 1 [1]): 72 µM; ID50 (Human alphaherpesvirus 2): 15 µM

Question: With `O=C(O)CP(=O)(O)O` [FOSFONET] as the molecule, how does the PD50 (Human alphaherpesvirus 1 [2]) read?
Answer: 0.67 mM/kg

Question: What about the ID50 (Human alphaherpesvirus 1 [1]) of the same molecule?
Answer: 230 µM

Question: What about the ID50 (Human alphaherpesvirus 2) of the same molecule?
Answer: 240 µM

Question: For `O=C(O)P(=O)(O)OC[C@H]1O[C@@H](n2cc(Br)c(=O)[nH]c2=O)C[C@@H]1O`, which ID50 (Human alphaherpesvirus 1 [1]) is on record?
Answer: 4.6 µM

Question: And the ID50 (Human alphaherpesvirus 2)?
Answer: 0.44 µM

Question: `Nc1ncnc2c1ncn2[C@@H]1O[C@H](COP(=O)(O)CC(=O)O)[C@@H](O)[C@H]1O` was tested. Which PD50 (Human alphaherpesvirus 1 [2]) did it give?
Answer: 0.4 mM/kg

Question: What about the ID50 (Human alphaherpesvirus 1 [1]) of the same molecule?
Answer: 580 µM

Question: What does the source list for `O=c1[nH]c(=O)n(C2O[C@H](CO)[C@@H](O)[C@@H]2O)cc1I` (stereo partly specified)?
Answer: ID50 (Human alphaherpesvirus 1 [1]): 13 µM; ID50 (Human alphaherpesvirus 2): 60 µM

Question: With `C=Cc1cn(C2O[C@H](COP(=O)(O)CC(=O)O)[C@@H](O)[C@@H]2O)c(=O)[nH]c1=O` (stereo partly specified) as the molecule, how does the ID50 (Human alphaherpesvirus 1 [1]) read?
Answer: >2000 µM

Question: And the ID50 (Human alphaherpesvirus 2)?
Answer: >2000 µM

Question: For `O=c1[nH]c(=O)n([C@H]2C[C@H](O)[C@@H](CO)O2)cc1/C=C/Br` [BRIVUDINE], which ID50 (Human alphaherpesvirus 1 [1]) is on record?
Answer: 0.6 µM

Question: What about the ID50 (Human alphaherpesvirus 2) of the same molecule?
Answer: 4.2 µM

Question: How did the ID50 (Human alphaherpesvirus 1 [1]) turn out when `Nc1ccn(C2O[C@H](COP(=O)(O)CC(=O)O)[C@@H](O)[C@H]2O)c(=O)n1` (stereo partly specified) was run?
Answer: 1600 µM

Question: And the ID50 (Human alphaherpesvirus 2)?
Answer: 1200 µM

Question: With `O=C(O)CP(=O)(O)OC[C@H]1O[C@@H](n2cc(/C=C/Br)c(=O)[nH]c2=O)C[C@@H]1O` as the molecule, how does the ID50 (Human alphaherpesvirus 1 [1]) read?
Answer: 2.7 µM

Question: And the ID50 (Human alphaherpesvirus 2)?
Answer: 1000 µM

Question: Which ID50 (Human alphaherpesvirus 1 [1]) does the source give for `CCc1cn([C@H]2C[C@H](O)[C@@H](COP(=O)(O)CC(=O)O)O2)c(=O)[nH]c1=O` here?
Answer: 300 µM

Question: And the ID50 (Human alphaherpesvirus 2)?
Answer: 700 µM

Question: How did the ID50 (Human alphaherpesvirus 1 [1]) turn out when `Nc1nc(O)c2ncn(COCCOP(=O)(O)CC(=O)O)c2n1` was run?
Answer: 1800 µM

Question: What about the ID50 (Human alphaherpesvirus 2) of the same molecule?
Answer: 1500 µM
